Test results as given in ChEMBL document CHEMBL4406834, “Phenylthiazoles with nitrogenous side chain: An approach to overcome molecular obesity” (Eur J Med Chem, 2019).
Converted amounts (≈) assume the structure as drawn. The source made the active and inactive calls. The calls are words filed in the database; no cut-off is given here.

Legend:
Staphylococcus aureus [1] = assay: Antibiofilm activity against methicillin resistant Staphylococcus aureus NRS384 USA300 assessed as disruption of matured biofilm formation at 4 x MIC incubated for 24 hrs by crystal violet staining based spectrophotometric analysis; assay type: functional, organism-based
Procedure, shortened: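 MRSA USA300 overnight culture diluted 1:100 in tryptic soy broth + 1% glucose. Biofilm formed for 24 h at 37 °C. Planktonic cells removed, then compounds added at 256 to 2 µg/mL in TSB for 24 h at 37 °C. Wells washed with PBS, stained with 0.1% crystal violet for 30 min, destained with ethanol, read at OD595. Percent eradication relative to DMSO; unpaired t test.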

Streptococcus pneumoniae [2] = assay: Bactericidal activity against methicillin-resistant Streptococcus pneumoniae ATCC 700677 incubated for 18 to 20 hrs followed by replating on tryptic soy agar plate and further incubated for 18 to 24 hrs by CLSI-based broth microdilution assay; assay type: functional
Procedure, shortened: (§1)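 MBC: after the broth microdilution MIC (CAMHB, ~5 × 10^5 CFU/mL, 37 °C, 18-20 h), 4 µL from wells without growth plated onto tryptic soy agar. Plates incubated 37 °C for 18-20 h. MBC is the lowest concentration giving 99.9% reduction in growth.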

Streptococcus pneumoniae [3] = assay: Bactericidal activity against cephalosporin-resistant Streptococcus pneumoniae ATCC 51916 incubated for 18 to 20 hrs followed by replating on tryptic soy agar plate and further incubated for 18 to 24 hrs by CLSI-based broth microdilution assay; assay type: functional; procedure, shortened: as §1
Enterococcus faecium [4] = assay: Bactericidal activity against vancomycin-resistant Enterococcus faecium ATCC 700221 incubated for 18 to 20 hrs followed by replating on tryptic soy agar plate and further incubated for 18 to 24 hrs by CLSI-based broth microdilution assay; assay type: functional; procedure, shortened: as §1
Enterococcus faecalis [5] = assay: Bactericidal activity against vancomycin-resistant Enterococcus faecalis ATCC 51299 incubated for 18 to 20 hrs followed by replating on tryptic soy agar plate and further incubated for 18 to 24 hrs by CLSI-based broth microdilution assay; assay type: functional; procedure, shortened: as §1
Streptococcus pneumoniae [6] = assay: Antibacterial activity against methicillin-resistant Streptococcus pneumoniae ATCC 700677 after 18 to 20 hrs by CLSI-based broth microdilution assay; assay type: functional
Procedure, shortened: (§2)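 Broth microdilution per CLSI. Strains grown aerobically overnight on tryptone soy agar at 37 °C, adjusted to 0.5 McFarland, then diluted in cation-adjusted Mueller-Hinton broth to about 5 × 10^5 CFU/mL. Compounds (10 mg/mL DMSO stocks) serially diluted. Incubated aerobically at 37 °C for 18-20 h. MIC is the lowest concentration with no visible growth.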

Listeria monocytogenes = assay: Antibacterial activity against Listeria monocytogenes ATCC 19111 after 18 to 20 hrs by CLSI-based broth microdilution assay; assay type: functional
Streptococcus pneumoniae [7] = assay: Antibacterial activity against cephalosporin-resistant Streptococcus pneumoniae ATCC 51916 after 18 to 20 hrs by CLSI-based broth microdilution assay; assay type: functional; procedure, shortened: as §2
Enterococcus faecium [8] = assay: Antibacterial activity against vancomycin-resistant Enterococcus faecium ATCC 700221 after 18 to 20 hrs by CLSI-based broth microdilution assay; assay type: functional; procedure, shortened: as §2
Enterococcus faecalis [9] = assay: Antibacterial activity against vancomycin-resistant Enterococcus faecalis ATCC 51299 after 18 to 20 hrs by CLSI-based broth microdilution assay; assay type: functional; procedure, shortened: as §2
Staphylococcus aureus [10] = assay: Bactericidal activity against vancomycin-resistant Staphylococcus aureus 12 incubated for 18 to 20 hrs followed by replating on tryptic soy agar plate and further incubated for 18 to 24 hrs by CLSI-based broth microdilution assay; assay type: functional; procedure, shortened: as §1
Staphylococcus aureus [11] = assay: Bactericidal activity against vancomycin-resistant Staphylococcus aureus 10 incubated for 18 to 20 hrs followed by replating on tryptic soy agar plate and further incubated for 18 to 24 hrs by CLSI-based broth microdilution assay; assay type: functional; procedure, shortened: as §1
Staphylococcus aureus [12] = assay: Bactericidal activity against methicilline-resistant Staphylococcus aureus NRS386 USA700 incubated for 18 to 20 hrs followed by replating on tryptic soy agar plate and further incubated for 18 to 24 hrs by CLSI-based broth microdilution assay; assay type: functional; procedure, shortened: as §1
Staphylococcus aureus [13] = assay: Bactericidal activity against methicilline-resistant Staphylococcus aureus NRS385 USA500 incubated for 18 to 20 hrs followed by replating on tryptic soy agar plate and further incubated for 18 to 24 hrs by CLSI-based broth microdilution assay; assay type: functional; procedure, shortened: as §1
Staphylococcus aureus [14] = assay: Bactericidal activity against methicilline-resistant Staphylococcus aureus NRS384 USA300 incubated for 18 to 20 hrs followed by replating on tryptic soy agar plate and further incubated for 18 to 24 hrs by CLSI-based broth microdilution assay; assay type: functional; procedure, shortened: as §1
Staphylococcus aureus [15] = assay: Bactericidal activity against methicilline-resistant Staphylococcus aureus NRS123 USA400 incubated for 18 to 20 hrs followed by replating on tryptic soy agar plate and further incubated for 18 to 24 hrs by CLSI-based broth microdilution assay; assay type: functional; procedure, shortened: as §1
Staphylococcus aureus [16] = assay: Bactericidal activity against methicilline-resistant Staphylococcus aureus NRS-119 incubated for 18 to 20 hrs followed by replating on tryptic soy agar plate and further incubated for 18 to 24 hrs by CLSI-based broth microdilution assay; assay type: functional; procedure, shortened: as §1
Staphylococcus aureus [17] = assay: Bactericidal activity against methicilline-sensitive Staphylococcus aureus NRS-107 incubated for 18 to 20 hrs followed by replating on tryptic soy agar plate and further incubated for 18 to 24 hrs by CLSI-based broth microdilution assay; assay type: functional; procedure, shortened: as §1
Staphylococcus aureus [18] = assay: Bactericidal activity against methicilline-sensitive Staphylococcus aureus ATCC 6538 incubated for 18 to 20 hrs followed by replating on tryptic soy agar plate and further incubated for 18 to 24 hrs by CLSI-based broth microdilution assay; assay type: functional; procedure, shortened: as §1
Staphylococcus aureus [19] = assay: Bactericidal activity against Staphylococcus aureus ATCC BAA42 incubated for 18 to 20 hrs followed by replating on tryptic soy agar plate and further incubated for 18 to 24 hrs by CLSI-based broth microdilution assay; assay type: functional; procedure, shortened: as §1
Staphylococcus aureus [20] = assay: Antibacterial activity against vancomycin-resistant Staphylococcus aureus 12 after 18 to 20 hrs by CLSI-based broth microdilution assay; assay type: functional; procedure, shortened: as §2
Staphylococcus aureus [21] = assay: Antibacterial activity against vancomycin-resistant Staphylococcus aureus 10 after 18 to 20 hrs by CLSI-based broth microdilution assay; assay type: functional; procedure, shortened: as §2
Staphylococcus aureus [22] = assay: Antibacterial activity against Staphylococcus aureus ATCC BAA42 after 18 to 20 hrs by CLSI-based broth microdilution assay; assay type: functional; procedure, shortened: as §2
Staphylococcus aureus [23] = assay: Antibacterial activity against intracellular methicillin resistant Staphylococcus aureus USA400 infected in mouse J774 cells assessed as intracellular bacterial cells at 2 times MIC concentration incubated for 24 hrs followed by re-plating on TSA plate for 18 to 22 hrs by serial dilution method; assay type: functional, organism-based
Procedure, shortened: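 J774 murine macrophages in DMEM + 10% FBS, 37 °C, 5% CO2, infected with MRSA USA400 at MOI ~10:1 for 1 h. Washed with gentamicin 100 µg/mL to kill extracellular bacteria. […] Cells lysed with 0.1% Triton-X, serially diluted in PBS, plated on TSA for 18-22 h, CFU counted. One-way ANOVA with Dunnett's test.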

Staphylococcus aureus [24] = assay: Bactericidal activity against methicillin-resistant Staphylococcus aureus USA400 assessed as reduction in bacterial burden at 5 times MIC after 24 hrs by time kill assay; assay type: functional, organism-based

What does the source list for CN[C@H](CC(C)C)C(=O)N[C@H]1C(=O)N[C@@H](CC(N)=O)C(=O)N[C@H]2C(=O)N[C@H]3C(=O)N[C@H](C(=O)N[C@H](C(=O)O)c4cc(O)cc(O)c4-c4cc3ccc4O)[C@H](O)c3ccc(c(Cl)c3)Oc3cc2cc(c3O[C@@H]2O[C@H](CO)[C@@H](O)[C@H](O)[C@H]2O[C@H]2C[C@](C)(N)[C@H](O)[C@H](C)O2)Oc2ccc(cc2Cl)[C@H]1O [VANCOMYCIN]?
inhibition (Staphylococcus aureus [1]): inactive; MBC (Streptococcus pneumoniae [2]): 1 µg/mL (≈ 0.69 µM); MBC (Streptococcus pneumoniae [3]): 1 µg/mL (≈ 0.69 µM); MBC (Enterococcus faecium [4]): > 64 µg/mL; MBC (Enterococcus faecalis [5]): 64 µg/mL (≈ 44.2 µM); MIC (Streptococcus pneumoniae [6]): 1 µg/mL (≈ 0.69 µM); MIC (Listeria monocytogenes): 0.5 µg/mL (≈ 0.345 µM); MIC (Streptococcus pneumoniae [7]): 0.5 µg/mL (≈ 0.345 µM); MIC (Enterococcus faecium [8]): > 64 µg/mL; MIC (Enterococcus faecalis [9]): 32 µg/mL (≈ 22.1 µM); MBC (Staphylococcus aureus [10]): > 64 µg/mL; MBC (Staphylococcus aureus [11]): > 64 µg/mL; MBC (Staphylococcus aureus [12]): 1 µg/mL (≈ 0.69 µM); MBC (Staphylococcus aureus [13]): 1 µg/mL (≈ 0.69 µM); MBC (Staphylococcus aureus [14]): 1 µg/mL (≈ 0.69 µM); MBC (Staphylococcus aureus [15]): 1 µg/mL (≈ 0.69 µM); MBC (Staphylococcus aureus [16]): 1 µg/mL (≈ 0.69 µM); MBC (Staphylococcus aureus [17]): 1 µg/mL (≈ 0.69 µM); MBC (Staphylococcus aureus [18]): 1 µg/mL (≈ 0.69 µM); MBC (Staphylococcus aureus [19]): ≤ 0.5 µg/mL; MIC (Staphylococcus aureus [20]): > 64 µg/mL; MIC (Staphylococcus aureus [21]): > 64 µg/mL; MIC (Staphylococcus aureus [22]): ≤ 0.5 µg/mL; inhibition (Staphylococcus aureus [23]): inactive; inhibition (Staphylococcus aureus [24]): Active
